Reference: ChEMBL document CHEMBL1133472, “Synthesis and evaluation of N,N-dialkyl enkephalin-based affinity labels for delta opioid receptors” (J Med Chem, 2000)
Square brackets hold non-standard residues; d marks the D form. Peptide text beside a SMILES is read from it. * marks the point of attachment. ξ: configuration not given here. Tyr(Nα,Nα-Bn2) = O=C([C@H](Cc1ccc(O)cc1)N(Cc1ccccc1)Cc1ccccc1)*; Tyr(Nα,Nα-allyl2) = C=CCN(CC=C)[C@@H](Cc1ccc(O)cc1)C(=O)*; X1 = O=C(C(Cc1ccc(O)cc1)N(Cc1ccccc1)Cc1ccccc1)*; Phe(4-NH2) = Nc1ccc(C[C@H](N)C(=O)O)cc1; Aib = CC(C)(N)C(=O)O; BrAc = O=C(CBr)*; ξA = CC(N)C(=O)O

Key:
[1] = test system: mu (Rattus norvegicus) & delta (Mus musculus) opioid receptors; assay: Ratio of IC50 against mu opioid receptor to that of delta opioid receptor
[2] = target: Mu-type opioid receptor (Rattus norvegicus, UniProt P33535); assay: Binding affinity was measured in cloned Opioid receptor mu 1 expressed in CHO cells using [3H]- DAMGO as radioligand.; format: cell-based
Chain of Mu-type opioid receptor (P33535 whole entry, looked up): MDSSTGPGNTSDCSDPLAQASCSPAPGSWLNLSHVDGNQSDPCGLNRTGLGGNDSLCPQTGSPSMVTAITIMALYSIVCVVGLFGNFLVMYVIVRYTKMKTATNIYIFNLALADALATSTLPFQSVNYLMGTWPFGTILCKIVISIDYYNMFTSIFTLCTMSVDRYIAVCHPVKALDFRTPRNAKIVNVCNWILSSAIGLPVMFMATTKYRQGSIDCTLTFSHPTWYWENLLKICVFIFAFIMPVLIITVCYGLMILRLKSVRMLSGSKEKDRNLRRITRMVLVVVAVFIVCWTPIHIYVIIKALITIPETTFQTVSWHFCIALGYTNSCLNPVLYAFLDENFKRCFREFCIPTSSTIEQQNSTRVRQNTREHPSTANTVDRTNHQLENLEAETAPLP
In short: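 Rat µ receptor stably expressed in CHO cells; membranes (100 µg protein) incubated 90 min at 22 °C in 50 mM Tris pH 7.4 with 3 mM Mg2+ and bestatin, captopril, L-leucyl-L-leucine. [3H]DAMGO at 0.5-0.8 nM; nonspecific binding with 10 µM DAMGO. Filtration on PEI-presoaked GF/B filters, scintillation counting.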

[3] = target: Delta-type opioid receptor (Mus musculus, UniProt P32300); assay: Binding affinity was measured in cloned Opioid receptor delta 1 expressed in CHO cells using [3H]- DPDPE as radioligand.; format: cell-based
Chain of Delta-type opioid receptor (P32300 whole entry): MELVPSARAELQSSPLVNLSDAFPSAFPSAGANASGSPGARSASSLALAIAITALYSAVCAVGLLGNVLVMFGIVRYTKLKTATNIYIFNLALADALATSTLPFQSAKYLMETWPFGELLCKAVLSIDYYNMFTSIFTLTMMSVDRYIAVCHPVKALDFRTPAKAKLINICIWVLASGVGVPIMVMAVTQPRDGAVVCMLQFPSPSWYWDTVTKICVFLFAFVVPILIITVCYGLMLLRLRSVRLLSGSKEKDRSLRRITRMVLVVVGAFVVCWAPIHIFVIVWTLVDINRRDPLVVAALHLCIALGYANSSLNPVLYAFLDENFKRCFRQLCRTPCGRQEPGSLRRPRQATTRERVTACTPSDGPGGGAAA
In short: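 Mouse δ receptor stably expressed in CHO cells; washed membranes (100 µg protein) incubated 90 min at 22 °C in 50 mM Tris pH 7.4 with 3 mM Mg2+ and peptidase inhibitors (bestatin, captopril, L-leucyl-L-leucine). [3H]DPDPE at 0.5-0.8 nM; nonspecific binding with 10 µM DPDPE. Filtration on PEI-soaked GF/B, scintillation counting.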

| Compound | Ratio [1] | IC50 [2] [nM] | IC50 [3] [nM] |
| --- | --- | --- | --- |
| CC(C)C[C@H](NC(=O)[C@H](Cc1ccc(NC(=O)CBr)cc1)NC(=O)CNC(=O)CNC(=O)C(Cc1ccc(O)cc1)N(Cc1ccccc1)Cc1ccccc1)C(=O)O (stereo partly drawn) (X1-GG[Phe(4-NH2)](BrAc)L-OH) | 61 |  |  |
| C=CCN(CC=C)[C@@H](Cc1ccc(O)cc1)C(=O)NC(C)(C)C(=O)NC(C)(C)C(=O)N[C@@H](Cc1ccccc1)C(=O)N[C@@H](CC(C)C)C(=O)O (HELM PEPTIDE1{[C=CCN(CC=C)[C@@H](Cc1ccc(O)cc1)C(=O)[*:2]].[Aib].[Aib].F.L}$$$$V2.0) | 27 | 18900 | 703 |
| C=CCN(CC=C)[C@@H](Cc1ccc(O)cc1)C(=O)NC(C)(C)C(=O)NC(C)C(=O)N[C@@H](Cc1ccc(N)cc1)C(=O)N[C@@H](CC(C)C)C(=O)O (stereo partly drawn) ({Tyr(Nα,Nα-allyl2)}-[Aib][ξA][Phe(4-NH2)]L-OH) | 63 | 87700 | 1390 |
| CC(C)C[C@H](NC(=O)[C@H](Cc1ccc(NC(=O)CBr)cc1)NC(=O)CNC(=O)CNC(=O)[C@H](Cc1ccc(O)cc1)N(Cc1ccccc1)Cc1ccccc1)C(=O)O ({Tyr(Nα,Nα-Bn2)}-GG[Phe(4-NH2)](BrAc)L-OH) |  | 9100 | 149 |
| CC(C)C[C@H](NC(=O)[C@H](Cc1ccc(NCCl)cc1)NC(=O)CNC(=O)CNC(=O)[C@H](Cc1ccc(O)cc1)N(Cc1ccccc1)Cc1ccccc1)C(=O)O | 131 | 19000 | 145 |
| CC(C)C[C@H](NC(=O)[C@H](Cc1ccccc1)NC(=O)CNC(=O)CNC(=O)[C@H](Cc1ccc(O)cc1)N(Cc1ccccc1)Cc1ccccc1)C(=O)O (HELM PEPTIDE1{[O=C([C@H](Cc1ccc(O)cc1)N(Cc1ccccc1)Cc1ccccc1)[*:2]].G.G.F.L}$$$$V2.0) | 20 | 1600 | 78.2 |
| CC(C)C[C@H](NC(=O)[C@H](Cc1ccc(N=C=S)cc1)NC(=O)CNC(=O)CNC(=O)[C@H](Cc1ccc(O)cc1)N(Cc1ccccc1)Cc1ccccc1)C(=O)O | 54 | 1900 | 34.9 |
| C=CCN(CC=C)[C@@H](Cc1ccc(O)cc1)C(=O)NC(C)C(=O)NC(C)C(=O)N[C@@H](Cc1ccc(NC(=O)CBr)cc1)C(=O)N[C@@H](CC(C)C)C(=O)O (stereo partly drawn) ({Tyr(Nα,Nα-allyl2)}-[ξA][ξA][Phe(4-NH2)](BrAc)L-OH) |  | > 10000 | 392 |
